This assay can be described thus: Luciferase/luciferin-expressing antifolate-resistant parasites were used to infect a culture of HepG2 cells that were pre-incubated with compounds. Infected hepatocytes emit light due to the luciferase reaction. Assay results are presented as the percent inhibition of light emission compared to control. […]. It is filed as functional. Particulars: Plasmodium berghei, sporozoite; for pIC50: read-out: LUCIFERASE INFECTION ASSAY - IC50; for IC90: read-out: LUCIFERASE INFECTION ASSAY - IC90. The essentials: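 HepG2-A16-CD81EGFP cells (3x10³/well) were seeded 20-26 h before infection, and compound was added 18 h before infection (0.5% DMSO final; library screened at 0.250-39 µM, average 10 µM). Each well received 1x10³ P. berghei GFP-Luc sporozoites from A. stephensi salivary glands, then plates were spun at 330xg for 3 min. After 48 h at 37°C, 5% CO₂, BrightGlo luminescence was read and normalized to 64 DMSO and 64 10 µM atovaquone wells.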

Setting [1] is: PBLUC_HILL_SLOPE 1.94, PBLUC_R_SQUARED 0.789.
Where [2] appears, read: PBLUC_HILL_SLOPE 1.68, PBLUC_R_SQUARED 0.822.
Setting [3] is: PBLUC_HILL_SLOPE 1.77, PBLUC_R_SQUARED 0.431.

As a reminder, the pIC50 is the negative decadic logarithm of the IC50, by convention in mol/L. One may read the IC90 as the concentration needed for an effect of 90%.

pIC50: −log10 of the molar value.

Regarding `N=c1c2ccccc2nnn1-c1cccc(C(F)(F)F)c1`, under setting [1], the pIC50 was 6.10 and the IC90 is 2470 nM.
As for `c1ccc(CNc2nc(Nc3ccccc3)nc3ccccc23)cc1`, under setting [2], the pIC50 is 6.32 and the IC90 is 1760 nM.
Regarding `Cc1cc(Nc2ccc(Cl)cc2)n2nc(C(F)(F)F)nc2n1`, under setting [3], the pIC50 was 5.81 and the IC90 turned out to be 5320 nM.
